Results reported in ChEMBL document CHEMBL4689842, “EUbOPEN Chemogenomics Library wave 1” (2021).

System: Fibroblast
Assay: Multiplex assay against human fibroblast
Format: toxicity, cell-based
Summary of the method: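 On a CQ1 microscope at 37°C and 5% CO2, live cells were imaged after compound addition. They had been stained at seeding with Hoechst33342, BioTracker Green Microtubule Cytoskeleton Dye, MitoTracker Red and Annexin V Alexa Fluor 680. CellPathfinder machine-learning gating assigned cells to Hoechst high-intensity objects or normal cells, normal cells to healthy, pyknosed or fragmented nuclei, and pyknosed cells to mitotic or apoptotic. Tubulin, mitochondrial-mass and membrane-permeability phenotypes are per cents of healthy-nucleus cells.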

[1] = 12 h, 1 µM, compound concentration 1 uM, replicate 1
[2] = 12 h, 1 µM, compound concentration 1 uM, replicate 2
[3] = 12 h, 10 µM, compound concentration 10 uM, replicate 1
[4] = 12 h, 10 µM, compound concentration 10 uM, replicate 2
[5] = 24 h, 1 µM, compound concentration 1 uM, replicate 1
[6] = 24 h, 1 µM, compound concentration 1 uM, replicate 2
[7] = 24 h, 10 µM, compound concentration 10 uM, replicate 1
[8] = 24 h, 10 µM, compound concentration 10 uM, replicate 2
[9] = 48 h, 1 µM, compound concentration 1 uM, replicate 1
[10] = 48 h, 1 µM, compound concentration 1 uM, replicate 2
[11] = 48 h, 10 µM, compound concentration 10 uM, replicate 1
[12] = 48 h, 10 µM, compound concentration 10 uM, replicate 2

CNc1cc(Oc2cc(C(=O)Nc3cc(N4CCN(C)CC4)cc(C(F)(F)F)c3)ccc2C)ncn1
Population Apoptotic (%) [1]: 61% | Population Fragmented Nuclei (%) [1]: 31% | Population Healthy Nuclei (%) [1]: 39% | Population Hoechst High Intensity Objects (%) [1]: 9% | Population Membrane Permeable-Phenotype (%) [1]: 25% | Population Mitochondria Different-Phenotype (%) [1]: 17% | Population Mitotic Cells (%) [1]: 38% | Population Normal (%) [1]: 90% | Population Pyknosed Nuclei (%) [1]: 29% | Population Tubulin-Different-Phenotype (%) [1]: 53% | Total Cell Count [1]: 147 | Population Apoptotic (%) [2]: 54% | Population Fragmented Nuclei (%) [2]: 10% | Population Healthy Nuclei (%) [2]: 73% | Population Hoechst High Intensity Objects (%) [2]: 2% | Population Membrane Permeable-Phenotype (%) [2]: 10% | Population Mitochondria Different-Phenotype (%) [2]: 60% | Population Mitotic Cells (%) [2]: 45% | Population Normal (%) [2]: 97% | Population Pyknosed Nuclei (%) [2]: 16% | Population Tubulin-Different-Phenotype (%) [2]: 52% | Total Cell Count [2]: 56 | Population Apoptotic (%) [3]: 54% | Population Fragmented Nuclei (%) [3]: 27% | Population Healthy Nuclei (%) [3]: 26% | Population Hoechst High Intensity Objects (%) [3]: 18% | Population Membrane Permeable-Phenotype (%) [3]: 37% | Population Mitochondria Different-Phenotype (%) [3]: 45% | Population Mitotic Cells (%) [3]: 45% | Population Normal (%) [3]: 81% | Population Pyknosed Nuclei (%) [3]: 46% | Population Tubulin-Different-Phenotype (%) [3]: 65% | Total Cell Count [3]: 186 | Population Apoptotic (%) [4]: 73% | Population Fragmented Nuclei (%) [4]: 24% | Population Healthy Nuclei (%) [4]: 13% | Population Hoechst High Intensity Objects (%) [4]: 33% | Population Membrane Permeable-Phenotype (%) [4]: 58% | Population Mitochondria Different-Phenotype (%) [4]: 66% | Population Mitotic Cells (%) [4]: 26% | Population Normal (%) [4]: 66% | Population Pyknosed Nuclei (%) [4]: 61% | Population Tubulin-Different-Phenotype (%) [4]: 66% | Total Cell Count [4]: 70 | Population Apoptotic (%) [5]: 61% | Population Fragmented Nuclei (%) [5]: 30% | Population Healthy Nuclei (%) [5]: 38% | Population Hoechst High Intensity Objects (%) [5]: 11% | Population Membrane Permeable-Phenotype (%) [5]: 16% | Population Mitochondria Different-Phenotype (%) [5]: 10% | Population Mitotic Cells (%) [5]: 38% | Population Normal (%) [5]: 88% | Population Pyknosed Nuclei (%) [5]: 30% | Population Tubulin-Different-Phenotype (%) [5]: 71% | Total Cell Count [5]: 163 | Population Apoptotic (%) [6]: 50% | Population Fragmented Nuclei (%) [6]: 16% | Population Healthy Nuclei (%) [6]: 63% | Population Hoechst High Intensity Objects (%) [6]: 6% | Population Membrane Permeable-Phenotype (%) [6]: 13% | Population Mitochondria Different-Phenotype (%) [6]: 68% | Population Mitotic Cells (%) [6]: 50% | Population Normal (%) [6]: 93% | Population Pyknosed Nuclei (%) [6]: 19% | Population Tubulin-Different-Phenotype (%) [6]: 51% | Total Cell Count [6]: 58 | Population Apoptotic (%) [7]: 80% | Population Fragmented Nuclei (%) [7]: 34% | Population Healthy Nuclei (%) [7]: 19% | Population Hoechst High Intensity Objects (%) [7]: 18% | Population Membrane Permeable-Phenotype (%) [7]: 15% | Population Mitochondria Different-Phenotype (%) [7]: 57% | Population Mitotic Cells (%) [7]: 19% | Population Normal (%) [7]: 81% | Population Pyknosed Nuclei (%) [7]: 45% | Population Tubulin-Different-Phenotype (%) [7]: 76% | Total Cell Count [7]: 163 | Population Apoptotic (%) [8]: 76% | Population Fragmented Nuclei (%) [8]: 16% | Population Healthy Nuclei (%) [8]: 23% | Population Hoechst High Intensity Objects (%) [8]: 48% | Population Membrane Permeable-Phenotype (%) [8]: 80% | Population Mitochondria Different-Phenotype (%) [8]: 80% | Population Mitotic Cells (%) [8]: 23% | Population Normal (%) [8]: 51% | Population Pyknosed Nuclei (%) [8]: 60% | Population Tubulin-Different-Phenotype (%) [8]: 80% | Total Cell Count [8]: 76 | Population Apoptotic (%) [9]: 84% | Population Fragmented Nuclei (%) [9]: 37% | Population Healthy Nuclei (%) [9]: 43% | Population Hoechst High Intensity Objects (%) [9]: 15% | Population Membrane Permeable-Phenotype (%) [9]: 12% | Population Mitochondria Different-Phenotype (%) [9]: 10% | Population Mitotic Cells (%) [9]: 16% | Population Normal (%) [9]: 84% | Population Pyknosed Nuclei (%) [9]: 19% | Population Tubulin-Different-Phenotype (%) [9]: 65% | Total Cell Count [9]: 150 | Population Apoptotic (%) [10]: 60% | Population Fragmented Nuclei (%) [10]: 43% | Population Healthy Nuclei (%) [10]: 52% | Population Hoechst High Intensity Objects (%) [10]: 23% | Population Mitochondria Different-Phenotype (%) [10]: 3% | Population Mitotic Cells (%) [10]: 40% | Population Normal (%) [10]: 76% | Population Pyknosed Nuclei (%) [10]: 4% | Population Tubulin-Different-Phenotype (%) [10]: 49% | Total Cell Count [10]: 158 | Population Apoptotic (%) [11]: 75% | Population Fragmented Nuclei (%) [11]: 59% | Population Healthy Nuclei (%) [11]: 10% | Population Hoechst High Intensity Objects (%) [11]: 30% | Population Membrane Permeable-Phenotype (%) [11]: 36% | Population Mitochondria Different-Phenotype (%) [11]: 54% | Population Mitotic Cells (%) [11]: 24% | Population Normal (%) [11]: 69% | Population Pyknosed Nuclei (%) [11]: 30% | Population Tubulin-Different-Phenotype (%) [11]: 72% | Total Cell Count [11]: 155 | Population Apoptotic (%) [12]: 100% | Population Fragmented Nuclei (%) [12]: 84% | Population Healthy Nuclei (%) [12]: 11% | Population Hoechst High Intensity Objects (%) [12]: 34% | Population Membrane Permeable-Phenotype (%) [12]: 20% | Population Mitochondria Different-Phenotype (%) [12]: 80% | Population Mitotic Cells (%) [12]: 0% | Population Normal (%) [12]: 65% | Population Pyknosed Nuclei (%) [12]: 4% | Population Tubulin-Different-Phenotype (%) [12]: 80% | Total Cell Count [12]: 67

COc1ccc(S(=O)(=O)N(CCO)c2ccccc2CN(C)C/C=C/c2ccc(Cl)cc2)cc1.O=P(O)(O)O
Population Fragmented Nuclei (%) [1]: 35% | Population Healthy Nuclei (%) [1]: 51% | Population Hoechst High Intensity Objects (%) [1]: 16% | Population Membrane Permeable-Phenotype (%) [1]: 12% | Population Mitochondria Different-Phenotype (%) [1]: 29% | Population Mitotic Cells (%) [1]: 19% | Population Normal (%) [1]: 83% | Population Pyknosed Nuclei (%) [1]: 13% | Population Tubulin-Different-Phenotype (%) [1]: 86% | Total Cell Count [1]: 278 | Population Apoptotic (%) [2]: 80% | Population Fragmented Nuclei (%) [2]: 56% | Population Healthy Nuclei (%) [2]: 33% | Population Hoechst High Intensity Objects (%) [2]: 33% | Population Membrane Permeable-Phenotype (%) [2]: 11% | Population Mitochondria Different-Phenotype (%) [2]: 88% | Population Mitotic Cells (%) [2]: 20% | Population Normal (%) [2]: 66% | Population Pyknosed Nuclei (%) [2]: 9% | Population Tubulin-Different-Phenotype (%) [2]: 94% | Total Cell Count [2]: 77 | Population Apoptotic (%) [3]: 75% | Population Fragmented Nuclei (%) [3]: 32% | Population Healthy Nuclei (%) [3]: 55% | Population Hoechst High Intensity Objects (%) [3]: 10% | Population Membrane Permeable-Phenotype (%) [3]: 14% | Population Mitochondria Different-Phenotype (%) [3]: 5% | Population Mitotic Cells (%) [3]: 25% | Population Normal (%) [3]: 89% | Population Pyknosed Nuclei (%) [3]: 12% | Population Tubulin-Different-Phenotype (%) [3]: 19% | Total Cell Count [3]: 179 | Population Apoptotic (%) [4]: 50% | Population Fragmented Nuclei (%) [4]: 61% | Population Healthy Nuclei (%) [4]: 34% | Population Hoechst High Intensity Objects (%) [4]: 44% | Population Membrane Permeable-Phenotype (%) [4]: 22% | Population Mitochondria Different-Phenotype (%) [4]: 22% | Population Mitotic Cells (%) [4]: 50% | Population Normal (%) [4]: 55% | Population Pyknosed Nuclei (%) [4]: 3% | Population Tubulin-Different-Phenotype (%) [4]: 55% | Total Cell Count [4]: 94 | Population Apoptotic (%) [5]: 80% | Population Fragmented Nuclei (%) [5]: 34% | Population Healthy Nuclei (%) [5]: 55% | Population Hoechst High Intensity Objects (%) [5]: 23% | Population Membrane Permeable-Phenotype (%) [5]: 5% | Population Mitochondria Different-Phenotype (%) [5]: 79% | Population Mitotic Cells (%) [5]: 20% | Population Normal (%) [5]: 76% | Population Pyknosed Nuclei (%) [5]: 9% | Population Tubulin-Different-Phenotype (%) [5]: 90% | Total Cell Count [5]: 264 | Population Apoptotic (%) [6]: 100% | Population Fragmented Nuclei (%) [6]: 48% | Population Healthy Nuclei (%) [6]: 38% | Population Hoechst High Intensity Objects (%) [6]: 37% | Population Membrane Permeable-Phenotype (%) [6]: 0% | Population Mitochondria Different-Phenotype (%) [6]: 100% | Population Mitotic Cells (%) [6]: 0% | Population Normal (%) [6]: 62% | Population Pyknosed Nuclei (%) [6]: 12% | Population Tubulin-Different-Phenotype (%) [6]: 88% | Total Cell Count [6]: 75 | Population Apoptotic (%) [7]: 69% | Population Fragmented Nuclei (%) [7]: 33% | Population Healthy Nuclei (%) [7]: 52% | Population Hoechst High Intensity Objects (%) [7]: 14% | Population Membrane Permeable-Phenotype (%) [7]: 8% | Population Mitochondria Different-Phenotype (%) [7]: 3% | Population Mitotic Cells (%) [7]: 30% | Population Normal (%) [7]: 85% | Population Pyknosed Nuclei (%) [7]: 14% | Population Tubulin-Different-Phenotype (%) [7]: 14% | Total Cell Count [7]: 186 | Population Apoptotic (%) [8]: 75% | Population Fragmented Nuclei (%) [8]: 71% | Population Healthy Nuclei (%) [8]: 20% | Population Hoechst High Intensity Objects (%) [8]: 44% | Population Membrane Permeable-Phenotype (%) [8]: 18% | Population Mitochondria Different-Phenotype (%) [8]: 18% | Population Mitotic Cells (%) [8]: 25% | Population Normal (%) [8]: 55% | Population Pyknosed Nuclei (%) [8]: 7% | Population Tubulin-Different-Phenotype (%) [8]: 36% | Total Cell Count [8]: 95
